Here are results for 24 molecules from ChEMBL document CHEMBL1821598, “Synthesis, structure-activity relationship and biological evaluation of anticancer activity for novel N-substituted sophoridinic acid derivatives” (Bioorg Med Chem Lett, 2011).

≈ marks a conversion by molar mass, not a printed value. Calls of active or inactive are those of the source. No cut-off for these calls is given here. Some results are limits rather than exact numbers.

The inhibition is how much of the control response was suppressed. The IC50 is the concentration needed to halve the response being measured.

For experiment [1], the system named is HepG2. As to the kind of experiment: Inhibition of cell proliferation of human HepG2 cells at 30 ug/mL after 48 hrs by Sulforhodamine B assay. Type of experiment: functional. Particulars: HepG2, 48 h. The procedure, abridged:
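HepG2 cells exposed to test compounds at 30 μg/mL for 48 h. HCPT at 30 μg/mL was the positive control. Proliferation was read by SRB and reported as % inhibition. Values are mean ± SD of three separate experiments.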
(Sulforhodamine B stains cellular protein and so reports cell mass.)

The test system of experiment [2] is HepG2. As to the kind of experiment: Cytotoxicity against human HepG2 cells after 48 hrs by Sulforhodamine B assay. Type of experiment: functional, cell-based. Particulars: for IC50: HepG2, 48 h. The procedure, abridged:
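HepG2 cells treated at a series of concentrations for 48 h. Cell death was read by sulforhodamine B staining.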

Experiment [3] concerns HepG2. As to the kind of experiment: Cell cycle arrest in human HepG2 cells assessed as accumulation at G2/M phase at 20 ug/mL after 12 hrs by flow cytometry (Rvb= 11.5%). Type of experiment: functional. A digest of the protocol:
(§1)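 HepG2 cells incubated with or without compound at 20 μg/mL for 4, 12 or 24 h. Cell cycle distribution (G0/G1, S, G2/M) was read from DNA content by flow cytometry. Untreated cells served as control.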
A general note: A flow cytometer gives signals particle by particle.

The subject of experiment [4] is HepG2. As to the kind of experiment: Cell cycle arrest in human HepG2 cells assessed as accumulation at S phase at 20 ug/mL after 12 hrs by flow cytometry (Rvb= 25.4%). Type of experiment: functional. A digest of the protocol: as §1
In another experiment the test system is A549. As to the kind of experiment: Inhibition of cell proliferation of human A549 cells at 30 ug/mL after 48 hrs by Sulforhodamine B assay. Type of experiment: functional. Particulars: A549, 48 h. The procedure, abridged: (§2)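 Human tumor cell lines were treated at 30 μg/mL for 48 h. Antiproliferative activity was measured by SRB assay.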
Experiment [5] has as its system HepG2. As to the kind of experiment: Cell cycle arrest in human HepG2 cells assessed as accumulation at G2/M phase at 20 ug/mL after 24 hrs by flow cytometry (Rvb= 11.5%). Type of experiment: functional. The procedure, abridged:
as §1

In a further experiment the test system is MCF7. Briefly: Inhibition of cell proliferation of human MCF7 cells at 30 ug/mL after 48 hrs by Sulforhodamine B assay. Type of experiment: functional. The settings on record: MCF7, 48 h. The procedure, abridged:
as §2

The test system of experiment [6] is HepG2. Briefly: Cell cycle arrest in human HepG2 cells assessed as accumulation at G0/G1 phase at 20 ug/mL after 12 hrs by flow cytometry (Rvb= 63.1%). Type of experiment: functional. The procedure, abridged: as §1
The target of experiment [7] is T1, DNA topoisomerase 1 (Homo sapiens) (UniProt P11387).
T1 sequence (whole entry): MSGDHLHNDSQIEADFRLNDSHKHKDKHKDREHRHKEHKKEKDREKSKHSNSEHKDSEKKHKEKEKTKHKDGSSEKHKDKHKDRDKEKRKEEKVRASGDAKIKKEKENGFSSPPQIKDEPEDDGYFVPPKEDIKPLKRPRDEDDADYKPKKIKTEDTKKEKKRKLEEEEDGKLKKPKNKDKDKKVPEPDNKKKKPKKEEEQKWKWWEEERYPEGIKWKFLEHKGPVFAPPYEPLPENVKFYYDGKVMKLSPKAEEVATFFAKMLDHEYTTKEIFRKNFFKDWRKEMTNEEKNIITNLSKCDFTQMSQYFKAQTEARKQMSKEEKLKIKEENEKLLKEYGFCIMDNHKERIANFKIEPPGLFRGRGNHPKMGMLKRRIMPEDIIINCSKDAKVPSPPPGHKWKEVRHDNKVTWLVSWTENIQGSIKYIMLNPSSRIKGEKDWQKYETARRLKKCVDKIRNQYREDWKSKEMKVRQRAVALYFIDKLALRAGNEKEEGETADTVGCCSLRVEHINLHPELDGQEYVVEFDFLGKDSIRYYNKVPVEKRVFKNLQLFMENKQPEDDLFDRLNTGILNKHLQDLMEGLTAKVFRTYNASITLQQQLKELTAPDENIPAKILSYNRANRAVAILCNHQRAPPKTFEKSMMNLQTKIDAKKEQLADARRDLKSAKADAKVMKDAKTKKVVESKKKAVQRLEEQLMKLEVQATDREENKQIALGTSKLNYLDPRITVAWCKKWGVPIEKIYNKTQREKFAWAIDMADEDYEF
As to the kind of experiment: Inhibition of DNA topoisomerase 1 using DNA substrate after 0.5 hrs by gel electrophoresis. The procedure, abridged:
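Run over a range of concentrations, with HCPT as positive control.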

Experiment [8] deals with HepG2. Briefly: Cell cycle arrest in human HepG2 cells assessed as accumulation at S phase at 20 ug/mL after 4 hrs by flow cytometry (Rvb= 25.4%). Type of experiment: functional. A digest of the protocol:
as §1

The subject of experiment [9] is HepG2. Briefly: Cell cycle arrest in human HepG2 cells assessed as accumulation at G2/M phase at 20 ug/mL after 4 hrs by flow cytometry (Rvb= 11.5%). Type of experiment: functional. The procedure, abridged:
as §1

The subject of experiment [10] is HepG2. As to the kind of experiment: Induction of apoptosis in human HepG2 cells assessed as disappearance of nuclear membrane and appearance of apoptotic body at 20 ug/mL after 48 hrs by microscopy relative to control. Type of experiment: functional, cell-based. The procedure, abridged:
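HepG2 cells untreated or treated at 20 μg/mL for 48 h. Cells were harvested onto slides and examined by microscopy for apoptotic morphology.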

Experiment [11] concerns HepG2. Briefly: Cell cycle arrest in human HepG2 cells assessed as accumulation at G0/G1 phase at 20 ug/mL after 24 hrs by flow cytometry (Rvb= 63.1%). Type of experiment: functional. A digest of the protocol:
as §1

Experiment [12] is described as follows: Inhibition of cell proliferation of human […] cells at 30 ug/mL after 48 hrs by Sulforhodamine B assay. Type of experiment: functional. The procedure, abridged:
as §2

Experiment [13] has as its system HepG2. As to the kind of experiment: Cell cycle arrest in human HepG2 cells assessed as accumulation at G0/G1 phase at 20 ug/mL after 4 hrs by flow cytometry (Rvb= 63.1%). Type of experiment: functional. A digest of the protocol: as §1
Experiment [14] deals with HepG2. Briefly: Cell cycle arrest in human HepG2 cells assessed as accumulation at S phase at 20 ug/mL after 24 hrs by flow cytometry (Rvb= 25.4%). Type of experiment: functional. The procedure, abridged:
as §1

In the case of `O=C(O)CCC[C@H]1[C@H]2CCCN3CCC[C@@H](CN1C(=O)c1ccccc1)[C@@H]23`, the inhibition at 30 µg/mL with HepG2 [1] was under 5%.

For `O=C(O)CCC[C@H]1[C@H]2CCCN3CCC[C@@H](CN1C(=O)c1ccc4c(c1)OCO4)[C@@H]23`, the inhibition at 30 µg/mL with HepG2 [1] worked out at 11.4%. On to `CC(C)(C)C(=O)N1C[C@@H]2CCCN3CCC[C@@H]([C@H]23)[C@@H]1CCCC(=O)O`, for which, in the experiment on HepG2 [2], the inhibition entry was “Dose-dependent effect” and half-maximal inhibition (IC50) required 43.6 µg/mL (≈ 124 µM). The inhibition at 30 µg/mL in the experiment with HepG2 [1] came to 41.1%. `COc1cc(C(=O)N2C[C@@H]3CCCN4CCC[C@@H]([C@H]34)[C@@H]2CCCC(=O)O)cc(OC)c1OC` yielded an inhibition at 30 µg/mL in the experiment with HepG2 [1] of 11.8%. On the same count and under the same terms, next, `O=C(O)CCC[C@H]1[C@H]2CCCN3CCC[C@@H](CN1S(=O)(=O)c1ccccc1)[C@@H]23`: under 5%; `CCOC(=O)N1C[C@@H]2CCCN3CCC[C@@H]([C@H]23)[C@@H]1CCCC(=O)O`: 19.9%; `Cc1c(C(=O)N2C[C@@H]3CCCN4CCC[C@@H]([C@H]34)[C@@H]2CCCC(=O)O)cccc1[N+](=O)[O-]`: 8.9%. The same measure, in the same setting: in the case of `O=C(O)CCC[C@H]1[C@H]2CCCN3CCC[C@@H](CN1C(=O)c1ccc(F)cc1)[C@@H]23` it was under 5%. Still for that read-out and setting: next, `O=C(O)CCC[C@H]1[C@H]2CCCN3CCC[C@@H](CN1C(=O)c1ccc(F)c([N+](=O)[O-])c1)[C@@H]23`: 7.7%; `CC(Br)C(=O)N1C[C@@H]2CCCN3CCC[C@@H]([C@H]23)[C@@H]1CCCC(=O)O` (stereo partly drawn): 15.6%. With `COc1ccc(CN2C[C@@H]3CCCN4CCC[C@@H]([C@H]34)[C@@H]2CCCC(=O)O)cc1`, in the experiment on HepG2 [1], the inhibition at 30 µg/mL was under 5%. As for `O=C(O)CCC[C@H]1[C@H]2CCCN3CCC[C@@H](CN1C(=O)CBr)[C@@H]23`, the inhibition result in the experiment with HepG2 [2] was “Dose-dependent effect”. The molecule also returned an IC50 with HepG2 [2] of 15.4 µg/mL (≈ 39.8 µM). The Activity in the experiment on HepG2 [3] stood at 7.88%; in the experiment with HepG2 [4], 38.3%; with HepG2 [5], 10.4%; in the experiment with HepG2 [6] it was 53.8%; in the experiment with HepG2 [8], 40.2%; in the experiment with HepG2 [9] it was 9.43%. Also, the Activity was found to be 47.7% in the experiment with HepG2 [11], 50.4% with HepG2 [13] and 41.8% in the experiment with HepG2 [14]. The inhibition at 30 µg/mL with HepG2 [1] came out at 88%; in the experiment on A549 it was 40%; in the experiment on MCF7 it was 73.3%; in experiment [12], 68%. The inhibition entry in [7] is “Active”. In addition, the outcome in the experiment on HepG2 [10] was Active. On to `O=C(O)CCC[C@@H]1NC[C@@H]2CCCN3CCC[C@H]1[C@H]23` [SOPHORIDINIC ACID], for which 30 µg/mL produced 10.3% inhibition with HepG2 [1]. The same measure, in the same setting: in the case of `CC(=O)N1C[C@@H]2CCCN3CCC[C@@H]([C@H]23)[C@@H]1CCCC(=O)O` it was 11.2%; in that of `Cc1ccc(S(=O)(=O)N2C[C@@H]3CCCN4CCC[C@@H]([C@H]34)[C@@H]2CCCC(=O)O)cc1`, 13.4%; in that of `O=C(O)CCC[C@H]1[C@H]2CCCN3CCC[C@@H](CN1C(=O)OCc1ccccc1)[C@@H]23`, 8.4%.

As to `COc1ccc(C(=O)N2C[C@@H]3CCCN4CCC[C@@H]([C@H]34)[C@@H]2CCCC(=O)O)cc1`, in the experiment on HepG2 [1], the inhibition at 30 µg/mL was under 5%.

As to `Cc1ccc(CN2C[C@@H]3CCCN4CCC[C@@H]([C@H]34)[C@@H]2CCCC(=O)O)cc1`, the inhibition at 30 µg/mL with HepG2 [1] was under 5%.

In the experiment on HepG2 [1], `COC(=O)N1C[C@@H]2CCCN3CCC[C@@H]([C@H]23)[C@@H]1CCCC(=O)O` gave an inhibition at 30 µg/mL of 7.8%.

Regarding `Cc1ccc(C(=O)N2C[C@@H]3CCCN4CCC[C@@H]([C@H]34)[C@@H]2CCCC(=O)O)cc1`, the inhibition at 30 µg/mL with HepG2 [1] is 8.5%.

In the case of `O=C(O)CCC[C@H]1[C@H]2CCCN3CCC[C@@H](CN1C(=O)c1cccc([N+](=O)[O-])c1)[C@@H]23`, the inhibition at 30 µg/mL in the experiment on HepG2 [1] is under 5%. As to `O=C1CCC[C@@H]2[C@H]3CCCN4CCC[C@H](CN12)[C@@H]34` [SOPHORIDINE], the inhibition at 30 µg/mL in the experiment on HepG2 [1] stood at 13.8%. Moreover, in [7], the inhibition result is “Active”. Regarding `COc1ccc(C(=O)N2C[C@@H]3CCCN4CCC[C@@H]([C@H]34)[C@@H]2CCCC(=O)O)cc1[N+](=O)[O-]`, the inhibition at 30 µg/mL in the experiment with HepG2 [1] was under 5%. `CC[C@@]1(O)C(=O)OCc2c1cc1n(c2=O)Cc2cc3cc(O)ccc3nc2-1` [HYDROXYCAMPTOTHECIN]: in the experiment with HepG2 [1], the inhibition at 30 µg/mL came out at 92%.
